The structures appear in SMILES notation. The whole screen tested about 2,400 compounds, of which fewer than 10 were called active. The list is a sample of the results. A number with no mark means an inactive call.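 How the source made its calls: active means activation of at least 50%; inactive means the rest.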

Chain of G-protein coupled receptor 183 (Homo sapiens) (P32249 whole entry, looked up): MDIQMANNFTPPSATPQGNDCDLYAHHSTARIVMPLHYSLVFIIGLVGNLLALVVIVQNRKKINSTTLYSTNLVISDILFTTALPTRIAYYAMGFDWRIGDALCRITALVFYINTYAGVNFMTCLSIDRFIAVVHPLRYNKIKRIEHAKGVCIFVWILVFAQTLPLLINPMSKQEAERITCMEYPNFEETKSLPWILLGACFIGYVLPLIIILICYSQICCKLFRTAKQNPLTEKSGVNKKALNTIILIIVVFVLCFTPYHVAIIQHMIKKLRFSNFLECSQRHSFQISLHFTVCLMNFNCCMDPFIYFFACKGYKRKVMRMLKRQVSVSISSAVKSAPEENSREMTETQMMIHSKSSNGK

The target in the experiment is G-protein coupled receptor 183 (Homo sapiens) (UniProt P32249). Briefly: EBI2 agonist activity of antagonist hits, confirmation, counter-screen for EBI2 antagonist project, cell-based, single concentration, agonist mode, luminescence (AID 652000). Conditions: EBI2-expressing cells, 60 min, at 5 µM, hits give high values, 0% vehicle, 100% 7α,25-dihydroxycholesterol control. The procedure, abridged:
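Test system: beta-arrestin reporter cell line; Amount: 1500 cells/well; Measured by: luminescence; Incubation: overnight seeding and 60-min compound at 37°C, 60-min detection at 25°C; Benchmarks: positive control with 7alpha,25-OHC.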
Turning to `O=C(NCCNc1ccc([N+](=O)[O-])cc1)c1cccc2c(Br)cccc12`, the activation is 0.12%.

Take `COc1ccccc1N1CCN(C(=O)c2cc(-c3ccc(Br)cc3)on2)CC1`: the activation is 1.43%.

In the case of `Cc1cccc(C)c1-n1nnnc1C(CCc1ccccc1)N1CCN(C/C=C/c2ccccc2)CC1` (stereo not given), the activation is -1.39%.

With `O=C(CCc1ccccc1)NNC(=O)COc1ccc(Cl)cc1`, the activation is 0.21%.

Consider `COc1ccc(-c2nc(N)ncc2-c2ccc(Cl)cc2)c(O)c1`, for which the activation is 1.03%.

With `COc1cc(/C=C(\C#N)C(=O)Nc2ccc3ccccc3c2)c([N+](=O)[O-])cc1OC`, the activation was -0.75%.

On to `O=C(COc1ccc(Cl)cc1)N1CCN(S(=O)(=O)c2ccc(Cl)cc2)CC1`, for which the activation was 1.62%.

Consider `O=C(c1ccc(-n2cnnn2)cc1)N1CCN(C(c2ccccc2)c2ccccc2)CC1`, for which the activation is 1.53%.

For `Cc1cc(OCCOc2cccc3cccnc23)c(C)cc1Cl`, the activation was 1.3%.

As to `COc1ccc(C(C(=O)NC2CCCCC2)N(C(=O)c2snc(C(N)=O)c2N)c2ccccc2OC)cc1` (stereo not given), the activation is 1.3%.

As for `CCCCN=C1C([N+](=O)[O-])=CC=C2C1=NC1(CCCCC1)N2O`, the activation was -0.38%.

Turning to `c1ccc(C(c2ccccc2)N2CCN(Cc3nnnn3C3CCCCC3)CC2)cc1`, the activation was 0.25%.

`COc1ccc(/C=N/N=C/c2c[nH]c(=O)c(C#N)c2Nc2ccccc2)cc1`: the activation is -1.52%.

As for `COc1ccc(N(CC(=O)Nc2cc(OC)ccc2OC)S(=O)(=O)c2c(C)noc2C)cc1`, the activation was 1.12%.

Regarding `Cc1ccc(S(=O)(=O)NCCNC(C)c2ccc(Br)cc2)cc1` (stereo not given), the activation was 0.98%.

As to `Cc1cccc(-n2c(O)c(C=Nc3ccccc3N)c(=O)[nH]c2=O)c1`, the activation is -2.25%.

Consider `O=C(/C=C/c1cccc([N+](=O)[O-])c1)N1CCN(Cc2ccccc2)CC1`, for which the activation was -0.29%.

As for `O=c1[nH]c(CN2CCN(S(=O)(=O)c3ccc4c(c3)OCCO4)CC2)nc2sc3c(c12)CCCC3`, the activation was -1.11%.

Turning to `O=C(NCCCc1ccccc1)C1CCC(=O)N(CCc2ccc(Cl)cc2)C1` (stereo not given), the activation is 1.57%.

For the compound `COc1ccc(C(=O)/C=C/c2ccc(OC3CSC3)cc2)cc1`, the activation was 2.89%.

Consider `CCOC(=O)C1CCN(C(=O)COc2cc(C)c(Br)c(C)c2)CC1`, for which the activation was 2.25%.

Regarding `N#Cc1ccc(C2=CC(=O)C[C@H](c3ccc(Cl)cc3)C2)cc1`, the activation is 1.84%.

With `COc1cccc(NC(=O)Cn2c3ccc(F)cc3c3nc4n(c(=O)c32)CCS4)c1`, the activation is 0.89%.

`COc1ccc2cc(C3=CC(=O)C[C@H](c4ccc5c(c4)OCO5)C3)ccc2c1`: the activation is -1.39%.

For the compound `CCC(c1nnc(SCC(=O)NNC(=O)c2ccccc2)n1Cc1ccccc1)N(C)C` (stereo not given), the activation is -1.34%.

`Cc1cc(C)c2c(=O)n3c(nc2c1)C(CC(C)C)NC(=O)c1cc2ccccc2cc1-3` (stereo not given): the activation is 0.75%.

With `COc1ccc(OCC(=O)N2CCN(C(=O)c3cccs3)CC2)cc1`, the activation is 1.48%.

Regarding `CCN1CCN(C(=O)CSc2ccc(C)cc2)CC1`, the activation was 0.02%.

Regarding `Cc1ccc(OCC(=O)N2CCN(S(=O)(=O)c3ccc(Cl)s3)CC2)cc1C`, the activation is 1.84%.

As to `CCCCC(=O)N(C)c1c(CC)nc2c(OCc3ccc(Cl)cc3Cl)cccn12`, the activation was -1.02%.

(Values after PubChem BioAssay AID652000 (Sanford-Burnham Center for Chemical Genomics, 2013).)
